Screening data (PubChem BioAssay)
hIAP activ = increases human intestinal alkaline phosphatase activity; actives 0.16% (n = 330,000); AID 2524; purified human IAP, CDP-Star luminescence, 30 min; hits give high values; 1 = vehicle-only enzyme, 0 = enzyme-free background; activation factor at 10 µM; P09923;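 active = activation factor of the enzyme at least 2-fold when tested at 20 µM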
Target sequence (P09923 whole entry, looked up): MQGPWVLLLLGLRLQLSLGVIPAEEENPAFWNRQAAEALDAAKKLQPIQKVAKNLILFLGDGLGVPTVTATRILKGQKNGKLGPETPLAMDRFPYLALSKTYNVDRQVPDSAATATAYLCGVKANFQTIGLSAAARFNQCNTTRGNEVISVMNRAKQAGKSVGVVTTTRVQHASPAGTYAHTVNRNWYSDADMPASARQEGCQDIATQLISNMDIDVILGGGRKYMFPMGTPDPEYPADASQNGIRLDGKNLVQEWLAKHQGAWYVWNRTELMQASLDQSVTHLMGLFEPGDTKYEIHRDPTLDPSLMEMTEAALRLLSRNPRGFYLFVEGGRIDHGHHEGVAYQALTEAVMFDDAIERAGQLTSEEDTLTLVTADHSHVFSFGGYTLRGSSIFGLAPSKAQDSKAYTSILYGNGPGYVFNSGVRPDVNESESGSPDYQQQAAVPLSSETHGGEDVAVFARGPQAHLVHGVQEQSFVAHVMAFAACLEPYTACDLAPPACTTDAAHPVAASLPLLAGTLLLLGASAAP
bIAP activator = increases bovine intestinal alkaline phosphatase activity | purified bovine IAP, CDP-star luminescence, 30 min; hits give high values; fold of DMSO-control signal, blank-subtracted | activation factor at 20 µM | actives 0.17% (n = 200,000) | AID 1016;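 active = activation factor of 2 or more at 20 µM, a signal rise over negative controls twice the positive control's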
mIAP activ = increases mouse intestinal alkaline phosphatase activity. muIAP, CDP-Star luminescence, 30 min; hits give high values; 1 = vehicle-only enzyme signal, 0 = enzyme-free wells. activation factor at 10 µM. actives 0.24% (n = 330,000);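 active = activation factor of at least 2 at 20 µM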
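Assay system: mouse IAP enzyme / Compound: DMSO-dissolved test compounds / Timing: 30 min, room temperature / Measured by: luminescence from enzymatic CDP-Star hydrolysis / Control set: DMSO-only wells, enzyme-free buffer wells as negative control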
bIAP inhibitor = blocks bovine intestinal alkaline phosphatase activity | purified bovine IAP, CDP-star luminescence, 30 min | inhibition, % at 20 µM | 190,000 tested, under 10 active | AID 1019;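 active = over 50% inhibition of intestinal alkaline phosphatase at 20 µM in the single-dose screen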
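Assay system: bovine IAP enzyme; medium: DEA buffer 100 mM, pH 9.8, with MgCl2 1.0 mM, ZnCl2 0.02 mM; doses: 20 µM single dose; incubation: enzyme reaction for 30 min at room temperature; detection: CDP-star luminescence signal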
mIAP block = mouse IAP inhibition; inhibition, % at 10 µM; purified mouse IAP, CDP-Star luminescence, 30 min; AID 2806; actives 0.2% (n = 330,000);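 active = inhibition of at least 40% at 10 µM in the primary screen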;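 note: plate controls were DMSO with enzyme for no effect and no enzyme wells for full effect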
hIAP inh = blocks human intestinal alkaline phosphatase; P09923; purified IAP, CDP-Star luminescence, 30 min; inhibition, % at 10 µM; actives 0.12% (n = 330,000); AID 2544;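 active = inhibition reaching a set limit with compound at 10 µM in the primary screen, cut at about 35% in these data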;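 note: plate controls were DMSO wells with enzyme for no effect and no-enzyme buffer wells for full effect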
mIAP inh conf = mouse IAP inhibition confirmation; AID 434971; purified mouse IAP, CDP-Star luminescence, 30 min; inhibition, % at 10 µM; actives 4.7% (n = 11,000); shares compounds with mIAP block;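 active = inhibition of at least 40% at 10 µM in either of the two replicates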;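 note: plate controls were DMSO wells with enzyme for no effect and buffer wells lacking enzyme for full effect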
Numbers without * were called inactive; i = inactive; nt = no result shown. Only some compounds are listed: those with a hit (about 0.79% of all), similar ones and a draw of the others.

SMILES | hIAP activ | bIAP activator | mIAP activ | bIAP inhibitor | mIAP block | hIAP inh | mIAP inh conf
Cc1ccccc1NC(=O)CSc1nnc(-c2ccco2)c(-c2ccco2)n1 | 0.988 | 0.9 | 0.475 | 10.5 | 52.5* | 1.2 | 51.0*
O=C(NCCCCc1ccccc1)Nc1cccc(F)c1 | 1.18 | nt | 2.46* | nt | -146.1 | -17.5 | -128.8
CC(C)(C)c1nc(NC(=O)Nc2ccccc2)sc1Br | 0.948 | 1 | 2.92* | -2.3 | -192.0 | 5.2 | -112.1
Cc1cc(=O)n2[nH]cc(C(=O)O)c2n1 | 0.954 | 0.9 | 0.473 | 8.9 | 52.7* | 4.6 | 57.9*
Cc1cccc(NC(=O)NC(C)CCc2ccccc2)c1 (stereo unspecified) | 1.04 | 1.1 | 2.8* | -13.0 | -179.9 | -4.5 | -182.8
FC(F)Oc1ccc(NC(=S)NC2CCSc3ccccc32)cc1 (stereo unspecified) | 1.46 | nt | 5.06* | nt | -406.3 | -45.5 | -175.2
O=C(Nc1cccc(C(F)(F)F)c1)NC1CCCCC1 | 1.36 | 0.9 | 2.5* | 11.6 | -149.9 | -35.7 | -110.3
CCOC(=O)c1ccc(N2CCN(c3ccccc3F)CC2)c(NC(=O)Nc2cccc(OC)c2)c1 | 1.72 | 1.2 | 8.55* | -20.2 | i | -71.6 | -362.4
CCOc1ccc(NC(=O)NC(C)c2ccc3c(c2)OCO3)cc1 (stereo unspecified) | 1.08 | nt | 1.21 | nt | -21.2 | -8.4 | nt
c1coc(CSSCc2ccco2)c1 | 1.02 | nt | 0.292 | nt | 70.8* | -1.9 | 75.2*
CN1C(=O)C(=O)/C(=C(/O)c2ccccc2)C1c1ccc(Br)cc1 (stereo unspecified) | 0.962 | nt | 1.08 | nt | -8.1 | 3.8 | nt
O=C(Nc1ccc(Cl)cc1Cl)NC1CCN(S(=O)(=O)c2ccc(F)cc2)CC1 | 1.68 | nt | 5.43* | nt | -442.6 | -68.2 | -116.3
COc1cccc(C(CC(=O)Nc2cccc3ccccc23)NC(=O)c2ccccc2)c1 (stereo unspecified) | 1.04 | 1.4 | 2.08* | -44.1 | -107.9 | -3.8 | -119.1
CC(N=Cc1cccc(O)c1O)c1ccccc1 (stereo unspecified) | 0.801 | 0.8 | 0.402 | 16.6 | 59.8* | 19.9 | 67.4*
Cc1ccc(S(=O)(=O)Nc2cccc(/C=C/C(=O)O)c2)cc1 | 1.03 | 1 | 1.04 | 2.3 | -4.5 | -3.4 | nt
Cc1cc(NC(=O)CSc2ncnc3sccc23)no1 | 0.938 | 1 | 0.978 | -3.9 | 2.2 | 6.2 | nt
CC(C)=CCc1c(O)cc2c(c1O)C(=O)CC(c1ccccc1)O2 (stereo unspecified) | 0.857 | nt | 0.927 | nt | 7.3 | 14.3 | nt
CCCCOc1ccc(C(=O)OCC(=O)NC2CCCC2)cc1 | 1.07 | nt | 1.05 | nt | -5.2 | -6.7 | nt
O=C(Nc1ccc(S(=O)(=O)N2CCCCC2)cc1)c1ccccc1Cl | 0.864 | 0.8 | 1.01 | 18.8 | -1.2 | 13.6 | nt
O=C(NC1CCCC1)C(c1ccc(F)cc1)N(Cc1ccc(F)cc1)C(=O)c1ccn[nH]1 (stereo unspecified) | 1.76 | 2.4* | 2.2* | -142.1 | -119.8 | -75.7 | -104.7
Cc1ccc(S(=O)(=O)N2CCC(C(=O)Nc3ccc(C(C)C)cc3)CC2)cc1 | 1.05 | nt | 6.57* | nt | i | -4.7 | -249.3
Cn1c(=O)c(S(=O)C2CCCCC2)c(O)c2ccccc21 (stereo unspecified) | 0.987 | nt | 1.03 | nt | -3.4 | 1.3 | nt
NC(=O)c1ccc(NC(=O)CN2C(=O)NC(c3ccccc3)(c3ccccc3)C2=O)cc1 | 0.842 | nt | 1.05 | nt | -4.8 | 15.8 | nt
CCn1c2ccccc2c2cc(/C=N/n3cn[nH]c3=S)ccc21 | 1.13 | 1 | 0.876 | 3.6 | 12.4 | -13.0 | nt
Cc1ccc(NC(=O)NCCCCc2ccccc2)cc1 | 1.08 | nt | 1.62 | nt | -62.1 | -7.9 | nt
SMILES | hIAP activ | bIAP activator | mIAP activ | bIAP inhibitor | mIAP block | hIAP inh | mIAP inh conf
Cc1nonc1C(=O)N/N=C/c1ccc(O)c(O)c1 | 0.903 | 1 | 0.579 | 2.2 | 42.1* | 9.7 | 41.0*
CCCCNC(=O)Nc1ccc2c(c1)N(C)C(=O)c1ccccc1S2 | 1.45 | nt | 2.71* | nt | -171.5 | -44.7 | -124.5
O=C(COC(=O)c1ccccc1)Nc1ncc([N+](=O)[O-])s1 | 1.01 | nt | 0.326 | nt | 67.4* | -0.9 | 72.2*
O=C1CC(c2ccco2)CC(O)=C1C=Nc1cc(Cl)ccc1O (stereo unspecified) | 1.68 | 1.4 | 0.361 | -42.0 | 63.9* | -68.0 | 69.8*
O=C(NCC1CCN(Cc2ccccc2Cl)CC1)Nc1ccccc1F | 1.2 | nt | 1.97 | nt | -96.6 | -20.4 | nt
CCOC(=O)C1=C(COC(=O)/C=C/c2ccco2)NC(=O)NC1C (stereo unspecified) | 1.27 | nt | 1.07 | nt | -7.2 | -27.1 | nt
CC(=O)c1sc(C(=O)O)c(-c2ccco2)c1-c1ccco1 | 0.965 | nt | 0.451 | nt | 54.9* | 3.5 | 63.6*
CC(C)c1ccc(NC(=O)NC(C)c2ccc3c(c2)OCO3)cc1 (stereo unspecified) | 1.16 | nt | 4.52* | nt | -352.2 | -15.5 | -231.2
CCCCN(C(=O)c1cccc(S(=O)(=O)N2CCCCC2)c1)C1CCS(=O)(=O)C1 (stereo unspecified) | 1.12 | nt | 1.01 | nt | -0.7 | -12.3 | nt
CCN(C1=NS(=O)(=O)c2ccccc21)N(CC)S(=O)(=O)c1ccc(C)cc1 | 1.04 | 0.9 | 0.789 | 9.2 | 21.1 | -3.9 | nt
COc1ccc2c(CC(=O)OCC(=O)Nc3cccc(C)c3)coc2c1 | 1.01 | nt | 1.03 | nt | -3.5 | -0.7 | nt
C#CCOCCOCCOCCNc1nc(N2CCN(C(=O)CCCCCCCCCCNC(=O)Cn3cc(C[C@@H](C)O)nn3)CC2)nc(N2CCN(C(=O)CCCCCCCCCCNC(=O)[C@H](CCCN=C(N)N)n3cc(C[C@@H](C)CC)nn3)CC2)n1 | 0.995 | nt | 4.91* | nt | -390.8 | 0.5 | -468.0
O=C(Nc1cccc(Cl)c1)Nc1nc(-c2ccc(Cl)cc2)cs1 | 0.879 | 0.6 | 2.88* | 38.1 | -187.6 | 12.1 | -109.8
CCOc1ccc(NC(=O)Nc2cc(OCC(F)(F)F)cc(OCC(F)(F)F)c2)cc1 | 0.983 | 0.7 | 3.04* | 29.8 | -204.4 | 1.7 | -108.5
CCn1ccnc1CN(C)C(=O)c1cc(COc2ccc(OC)c3ccccc23)on1 | 0.976 | nt | 0.915 | nt | 8.5 | 2.4 | nt
CCOC(=O)c1ccc(NC(=O)NCCc2ccccc2OC)cc1 | 1.25 | 1.1 | 2.82* | -12.2 | -181.9 | -24.7 | -101.3
Cc1c(C(=O)OCC(=O)Nc2ccc(C(=O)N(C)C)cc2)oc2ccccc12 | 1.3 | nt | 1.04 | nt | -4.4 | -30.2 | nt
O=C(CSc1nnc(-c2ccco2)c(-c2ccco2)n1)Nc1ccccc1 | 0.904 | 0.9 | 0.547 | 12.9 | 45.3* | 9.6 | 54.0*
COc1ccccc1NS(=O)(=O)c1cc(NC(C)=O)ccc1N1CCCCC1 | 1.24 | 1.1 | 0.996 | -10.9 | 0.4 | -23.8 | nt
O=C(Nc1cccc(Cl)c1)Nc1cc(S(=O)(=O)N2CCCCC2)ccc1Cl | 1.11 | 0.8 | 3.57* | 21.1 | -256.9 | -10.8 | -107.7
COc1ccc(C2N(C(=O)C(F)(F)F)C(C)CN2S(=O)(=O)c2ccc(C)cc2)cc1 (stereo unspecified) | 0.845 | nt | 0.845 | nt | 15.5 | 15.5 | nt
CCC1CCCCN1C(=S)NC(=O)c1cccc([N+](=O)[O-])c1 (stereo unspecified) | 0.803 | nt | 1.04 | nt | -3.9 | 19.7 | nt
